Results published in ChEMBL document CHEMBL4152204, “Discovery of N-hydroxy-3-alkoxybenzamides as direct acid sphingomyelinase inhibitors using a ligand-based pharmacophore model” (Eur J Med Chem, 2018).
Activity calls are given as the source filed them. No cut-off for these calls is given here.

target: T1, Sphingomyelin phosphodiesterase (Bos taurus, UniProt Q0VD19); test: Inhibition of bovine brain-derived acidic sphingomyelinase
T1 sequence (Q0VD19 whole entry): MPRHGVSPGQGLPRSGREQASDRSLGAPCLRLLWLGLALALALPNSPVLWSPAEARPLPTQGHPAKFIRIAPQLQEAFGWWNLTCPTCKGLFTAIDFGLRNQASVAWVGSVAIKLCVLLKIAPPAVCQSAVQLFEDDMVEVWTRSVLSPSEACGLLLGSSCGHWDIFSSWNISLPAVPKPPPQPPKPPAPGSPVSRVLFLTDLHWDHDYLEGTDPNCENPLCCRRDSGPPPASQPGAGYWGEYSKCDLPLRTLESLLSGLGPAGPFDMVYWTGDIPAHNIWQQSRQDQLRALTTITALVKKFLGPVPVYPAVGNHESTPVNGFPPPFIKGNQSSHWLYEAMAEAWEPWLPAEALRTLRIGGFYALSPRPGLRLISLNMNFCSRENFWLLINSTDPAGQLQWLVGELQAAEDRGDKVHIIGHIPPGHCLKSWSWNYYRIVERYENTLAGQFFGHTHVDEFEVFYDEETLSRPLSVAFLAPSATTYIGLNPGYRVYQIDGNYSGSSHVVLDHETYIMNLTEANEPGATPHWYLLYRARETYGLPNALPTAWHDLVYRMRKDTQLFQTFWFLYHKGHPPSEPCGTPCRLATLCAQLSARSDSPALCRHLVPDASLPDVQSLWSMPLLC

Compound | IC50
COc1c(O)cc2oc3cc(O)c(CC=C(C)C)c(O)c3c(=O)c2c1CC=C(C)C [MANGOSTIN] | 14.1 µM

target: T2, Sphingomyelin phosphodiesterase 2 (Homo sapiens) (UniProt O60906); test: Inhibition of neutral sphingomyelinase (unknown origin) assessed as reduction in NBD-ceramide release at 100 uM by TLC based fluorescence assay
T2 sequence (whole entry): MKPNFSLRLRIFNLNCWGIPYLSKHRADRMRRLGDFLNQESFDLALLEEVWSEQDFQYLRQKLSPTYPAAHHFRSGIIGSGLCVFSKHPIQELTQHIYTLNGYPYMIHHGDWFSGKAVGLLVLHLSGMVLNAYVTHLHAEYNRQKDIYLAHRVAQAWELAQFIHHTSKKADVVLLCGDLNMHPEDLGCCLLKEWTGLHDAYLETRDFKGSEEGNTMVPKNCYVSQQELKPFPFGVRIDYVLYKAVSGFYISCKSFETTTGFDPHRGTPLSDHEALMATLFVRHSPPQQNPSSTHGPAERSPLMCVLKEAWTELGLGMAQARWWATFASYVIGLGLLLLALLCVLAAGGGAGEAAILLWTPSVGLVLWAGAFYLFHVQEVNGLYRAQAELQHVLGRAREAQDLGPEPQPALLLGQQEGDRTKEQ

Compound | inhibition
CCCCCCCCCCOc1cccc(C(=O)NO)c1 | inactive

tested on: NIH3T3; test: Cytoprotective activity against UV-induced apoptosis in mouse NIH/3T3 cells assessed as necrotic cells preincubated for 20 hrs followed by UV irradiation for 5 mins and measured after 24 hrs by flow cytometric analysis; type: functional, cell-based
Outline: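 NIH3T3 cells grown in DMEM plus 10% FBS at 37 °C and 5% CO₂, seeded in 6-well plates and left overnight. Inhibitor (0–60 µM, DMSO solvent) added for 20 h. Medium replaced, then UV at peak 315 nm, 0.29 mW/cm² for 5 min. Cells kept with inhibitor 24 h more before flow cytometry by quadrant regions. Untreated, unirradiated cells served as control. Three independent experiments.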

Compound | Activity
CN(C)CCC=C1c2ccccc2CCc2ccccc21 | Dose-dependent effect

target: T3, Sphingomyelin phosphodiesterase (Homo sapiens, UniProt P17405); test: Inhibition of acid sphingomyelinase in human HuH7 cell lysate using NBD-sphingomyelin as substrate after 30 mins by TLC based fluorescence assay
T3 sequence (P17405 whole entry): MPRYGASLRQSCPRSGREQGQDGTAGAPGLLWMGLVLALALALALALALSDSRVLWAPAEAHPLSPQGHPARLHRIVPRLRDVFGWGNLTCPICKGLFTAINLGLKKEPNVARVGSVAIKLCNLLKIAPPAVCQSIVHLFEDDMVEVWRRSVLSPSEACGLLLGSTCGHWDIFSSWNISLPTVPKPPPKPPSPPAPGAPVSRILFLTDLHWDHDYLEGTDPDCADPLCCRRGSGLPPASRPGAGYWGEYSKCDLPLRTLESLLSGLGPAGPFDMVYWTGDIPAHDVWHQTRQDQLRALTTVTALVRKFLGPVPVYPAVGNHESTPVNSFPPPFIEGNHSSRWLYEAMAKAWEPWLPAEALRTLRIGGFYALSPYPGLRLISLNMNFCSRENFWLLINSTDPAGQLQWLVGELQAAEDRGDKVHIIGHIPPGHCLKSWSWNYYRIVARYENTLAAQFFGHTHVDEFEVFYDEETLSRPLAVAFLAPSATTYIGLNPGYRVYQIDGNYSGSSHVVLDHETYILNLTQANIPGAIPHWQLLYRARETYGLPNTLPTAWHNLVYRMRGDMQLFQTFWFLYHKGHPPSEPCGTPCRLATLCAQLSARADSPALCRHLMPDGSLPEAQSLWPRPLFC

Compound | IC50
O=C(NO)c1cccc(OCc2ccc(Br)cc2)c1 | 19.4 µM
CCCCc1oc2ccccc2c1C(=O)c1cc(I)c(OCCN(CC)CC)cc1I | 39.8 µM
CCCCCCCCOc1cccc(C(=O)NO)c1 | 17.4 µM
CCCCCCCCCCOc1cccc(C(=O)NO)c1 | 1.42 µM
O=C(c1cc(-c2ccccc2)n(-c2ccc(Cl)cc2Cl)n1)N1CCOCC1 | 28.2 µM
O=C(NO)c1cccc(OCc2ccccc2)c1 | 60.4 µM
CCCCCCCCCCCCS(=O)(=O)O[C@H]1OC(O)[C@H](OP(=O)(O)O)[C@@H](O)[C@@H]1OP(=O)(O)O (stereo partly drawn) | 0.44 µM
CCCCCCCCCCOc1cc(C(=O)NCCO)ccc1OC | 71 µM
CCCCCCCCOc1cc(C(=O)NO)ccc1OC | 16.1 µM
CCCCCCCC1Cc2cc(O)c(C(=O)O)c(O)c2C(C)O1 (stereo not drawn) | 68.7 µM
Cc1cc2[nH]c(=O)c(=O)[nH]c2cc1S(=O)(=O)N1CCN(c2cccc(Cl)c2)CC1 | 20 µM
O=P(O)(O)O[C@H]1[C@H](O)[C@@H](OP(=O)(O)O)[C@H](O)[C@@H](OP(=O)(O)O)[C@H]1O | 26.7 µM
COc1ccc(/C=N/NC(=O)c2[nH]c3ccc(Cl)cc3c2-c2ccccc2)c(C(=O)O)c1OC | 14.1 µM
CCCCCCCCS(=O)(=O)OC[C@H]1OC(O)[C@H](OP(=O)(O)O)[C@@H](O)[C@@H]1OP(=O)(O)O (stereo partly drawn) | 2.34 µM
CCCCCCCCOC(=O)c1c(CSC(=N)N)n(C)c2cc(Br)c(OC(C)=O)cc12 | 31.6 µM
Cc1c(C(=O)Nc2cccc(C(F)(F)F)c2)oc2ccc(S(=O)(=O)N3CCOCC3)cc12 | 22.4 µM
O=c1cc(-c2ccc3c(c2)OCCCO3)oc2c1ccc1ccccc12 | 24.3 µM
CCOc1ccc2oc(-c3cc(Br)cc4c3OCOC4)c(N)c(=O)c2c1 | 3.5 µM

Compound | IC50
COc1ccc(C(=O)NO)cc1OCc1ccccc1 | 10.5 µM
CC(C)N1C(=N)/C(=C\c2nc(=O)c3ccccc3[nH]2)c2ccccc21 | 31.6 µM
CCCCCCCC(OP(=O)(O)O)OP(=O)(O)O | 0.35 µM
CCCCCCCCCCCCOc1cc(C(=O)NO)ccc1OC | 18.6 µM
COc1ccc(C(=O)NO)cc1OCc1ccc(Br)cc1 | 7.78 µM
COc1ccc(COc2cccc(C(=O)NO)c2)cc1 | 42.7 µM
CCN(CC)C(=O)/C=C/Cc1c(O)c(OC)cc2oc3cc(OC)cc(O)c3c(=O)c12 | 4.89 to 5.07 µM
CC1=C(C(=O)Nc2ccccc2)C(c2ccc(Cl)cc2)n2c(s/c(=C/c3cccc(OCC(=O)O)c3)c2=O)=N1 (stereo not drawn) | 25.1 µM
CCCCCCCCCCOc1cc(C(=O)NCC(C)O)ccc1OC (stereo not drawn) | 85.2 µM
N#Cc1ccc(COc2cccc(C(=O)NO)c2)cc1 | 52.9 µM
CCCCCCCCCCOc1cc(C(=O)NO)ccc1O | 17.4 µM
COc1c(O)cc2oc3cc(O)c(CC=C(C)C)c(O)c3c(=O)c2c1C/C=C(\C)CCC=C(C)C [COWANIN] | 19.2 µM
CCCCCCCCCC(OP(=O)(O)O)OP(=O)(O)O | 0.3 µM
Cc1cc2[nH]c(=O)c(=O)[nH]c2cc1S(=O)(=O)N1CCN(c2cccc(C(F)(F)F)c2)CC1 | 20 µM
CCNC(=O)/C=C/Cc1c(O)c(OC)cc2oc3cc(OC)cc(O)c3c(=O)c12 | 4.89 to 5.07 µM
COc1cc(/C=C2/SC(=S)N(Nc3ncc(C(F)(F)F)cc3Cl)C2=O)cc(OC)c1OC | 28.2 µM
COc1c(O)cc2oc3cc(O)c(CC=C(C)C)c(O)c3c(=O)c2c1CC=C(C)C [MANGOSTIN] | 24.7 µM
